Screening data: PubChem, several laboratories
Rows were chosen to be rich in hits. Some 2.9% of all compounds tested hit in one or more screens of this group.
DNA FID counter = compounds displacing fluorescent DNA intercalator, primary screen, artefact control for HCV NS3 helicase inhibitor project, biochemical, FID fluorescence; 290,000 tested, 0.17% active; inhibition, % at 7.9 µM; DNA fluorescent intercalator displacement; in the data active means inhibition above about 37%;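 further: 0% = vehicle and 100% = reference compound; higher means more ethidium bromide displaced from hairpin DNA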
SUMO Mot1 rescue = yeast Mot1-301 growth rescue at high temperature, primary screen, SUMOylation pathway inhibitor project, S. cerevisiae, ATP luminescence, 38.5C; growth rescue, % at 18.8 µM; 320,000 tested, 1% active; S. cerevisiae Mot1-301 growth rescue; percent above DMSO median, 100 means doubled; AID 2716, 2010;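 active means every valid replicate shows activation above 250% relative to neutral control wells; inactive means the rest, any valid replicate at or below 250%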;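 further: OY570 slx delta 5 strain wells were the positive control but not used for scaling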
SUMO HTRF inh = inhibitors of in vitro SUMOylation cascade, primary screen, biochemical, HTRF, uHTS; SUMO-conjugating enzyme UBC9 (Homo sapiens), P63279; HTRF SUMOylation assay, SAE1/SAE2 + UBC9; inhibition, % at 35 µM; 290,000 tested, 0.36% active; AID 2006, 2009; in the data active means inhibition above about 50%, passing the limit was not always enough
Target sequence (P63279 whole entry, looked up): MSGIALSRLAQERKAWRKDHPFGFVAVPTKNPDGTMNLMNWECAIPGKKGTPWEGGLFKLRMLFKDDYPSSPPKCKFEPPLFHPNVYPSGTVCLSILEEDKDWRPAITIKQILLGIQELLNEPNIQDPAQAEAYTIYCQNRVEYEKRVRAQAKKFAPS
NALP1 yeast inh = NALP1 inflammasome inhibitors in reconstituted yeast, colorimetric, S. cerevisiae, triplicate retest; S. cerevisiae NALP1/ASC/caspase-1 growth, X-gal OD620, 72 h; inhibition, % at 10 µM; 280,000 tested, 0.61% active; AID 2071, 2009; in the data active means inhibition mostly above about 24%, no sharp cut-off; inactive means mostly below about 32%
VIM-2 inh = VIM-2 metallo-beta-lactamase inhibitors, primary screen, biochemical, epi-absorbance readout, Pseudomonas aeruginosa enzyme | purified VIM-2, nitrocefin hydrolysis, epi-absorbance fluorescence | inhibition, % at 5.6 µM | 290,000 tested, 0.89% active;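 active means inhibition above the mean of all tested compounds plus 3 SD, cutoff set per screening run, cut at about 7.5% in these data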;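 further: red hydrolysis product quenches plate fluorescence so inhibitors raise well fluorescence; 0% = enzyme with DMSO and 100% = DMSO without enzyme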
IMP-1 inhibitor = IMP-1 metallo-beta-lactamase inhibitors, primary screen, biochemical, epi-absorbance readout, Pseudomonas aeruginosa enzyme | purified IMP-1, nitrocefin hydrolysis, epi-absorbance fluorescence | metallo-beta-lactamase IMP-1 (Pseudomonas aeruginosa) | 290,000 tested, 0.45% active | inhibition, % at 5.6 µM;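 active means inhibition above the mean plus 3 SD of all compounds in the same screening run, cut at about 4.5% in these data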;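 further: 0% = IMP-1 with DMSO and 100% = DMSO wells lacking enzyme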
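System: purified recombinant IMP-1 beta-lactamase. Medium: Zinc- and detergent-supplemented HEPES buffer, pH 7.1. Compound: one 5.6 µM dose […]. Schedule: 15 min preincubation plus 25 min reaction at 25 °C. Technique: Epi-absorbance fluorescence, 480 nm excitation, 530 nm emission.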
Yeast Mot1 SUMO = growth restoration of Mot1-301 yeast on galactose, dose response, SUMO pathway inhibitor project, whole organism, S. cerevisiae, ATP luminescence, cherry-picked samples. shares compounds with SUMO Mot1 rescue. S. cerevisiae Mot1-301 galactose growth, 24 h; -100 = growth of slx-deleted rescue strain. growth activity, percent, % at 42 µM. 2,300 tested, under 10 active;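 active means Signal drops as the depositor expects, and the fitted half-maximal dose is no more than ten times the top valid tested dose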;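 further: more negative values mean stronger growth rescue toward the control strain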
An asterisk follows results filed as active; i = inactive; · = no result given; + = active, no number; [ ] = another dose, or the depositor's remark.

SMILES	DNA FID counter	SUMO Mot1 rescue	SUMO HTRF inh	NALP1 yeast inh	VIM-2 inh	IMP-1 inhibitor	Yeast Mot1 SUMO
CCCCn1c2c(c(=O)n(C)c1=O)C(c1ccc(OC)cc1)N1CCCCCC1=N2 (centres undefined)	-29.3	+	7.9	-14.5	-1.4	-2.7	-0.4
CCn1c(CSCc2ccc(F)cc2)nnc1SCC(=O)NCc1ccccc1	-23.2	924.1*	-9.3	23.5	-2.9	-2.0	0.2
COc1cc(OC)cc(C(=O)NCC(=O)OCC(=O)/C=C2/N(C)c3ccccc3C2(C)C)c1	-31.6	77.2	-11.8	28.7	0.1	-1.3	·
Cc1c(C(=O)O)sc(S(=O)(=O)N2CCN(C(=O)Cc3ccccc3Cl)CC2)c1C(=O)O	·	-16.1	·	·	·	·	·
O=C(CSc1ccccc1Cl)NC1CCCc2ccccc21 (centres undefined)	-18.6	3.0	28.2	17.9	-2.5	0.3	·
COC(=O)C1CCN(C(=O)COC(=O)/C=C/c2ccc(O)c(OC)c2)CC1	·	13.9	·	·	·	·	·
CCCCN1C(=O)/C(=C2\SC(N3CCOCC3)=NC2=O)c2ccccc21	-3.3	-21.3	-0.6	-1.6	4.7	-4.9	·
O=C(COC(=O)COc1ccc(Cl)cc1)NCCNC(=O)COC(=O)COc1ccc(Cl)cc1	·	-3.6	·	·	·	·	·
c1ccc(OCCCc2nc(-c3cccnc3)no2)cc1	-7.0	455.7*	2.6	-0.5	-4.6	-7.4	1.1
CSc1ncccc1C(=O)OCC(=O)c1cccs1	5.0	-8.0	0.7	-14.9	0.6	-1.2	·
COc1ccc(CN2CCNC(=O)C2CC(=O)N2CCCCO2)c(OC)c1 (centres undefined)	-6.8	10.9	3.1	3.0	-1.8	-2.2	·
Cc1ccc(-c2csc(C3=C(O)CN(NC(=O)c4ccco4)C3=N)n2)cc1	-3.3	375.5*	10.7	-9.6	-2.7	-3.7	0.4
COCCn1c(SCC(=O)N2CCCC2)nnc1-c1ccco1	-5.7	-0.2	7.9	1.8	-0.4	-0.2	·
Nc1cc(-c2ccc(Cl)cc2)nn1S(=O)(=O)c1ccc(Cl)cc1	-0.6	545.0*	13.2	-0.1	-1.8	-2.3	0.0
CC1=CC(=O)c2ccccc2C1=O	-5.2	-0.8	-28.6	2.3	-1.2	-3.5	·
Cc1ccccc1Cn1cc(NC(=O)c2cc3nc(-c4ccco4)cc(C(F)(F)F)n3n2)cn1	-5.3	360.0*	19.0	21.0	0.0	-0.3	0.0
N[C@@H](Cc1ccc(O)c(I)c1)C(=O)O	-1.5	639.7*	-7.4	11.9	-0.3	0.0	-0.5
COc1cc(NC(=O)c2ccc(N3CC4CC(C3)c3cccc(=O)n3C4)c(NC(=O)c3ccncc3)c2)cc(OC)c1OC (centres undefined)	-65.3	-9.7	6.5	5.4	-5.2	-2.0	·
Cc1ccc(NS(=O)(=O)c2cccc(C(=O)N3CCCCCC3)c2)cc1	·	-5.1	·	·	·	·	·
O=C(O)Cc1sc(Nc2ccccc2)nc1-c1cccs1	1.0	414.7*	19.9	·	-4.4	-1.9	-0.6
O=C(Nc1ccc(Cl)cc1)C1=Cc2ccccc2OC1	0.6	593.8*	-0.3	54.9	-0.4	1.6	-2.7
Oc1c(Br)cc(Cl)cc1C=Nc1ccccc1Br	-1.3	634.4*	9.7	33.4	-1.8	-2.3	1.0
Cc1ccc(C(=O)NNc2ncnc3c2cnn3C)cc1	-8.2	+	7.0	-20.7	-2.3	-3.3	0.1
CCc1cc(=O)oc2cc(OC(C)C(=O)NCCCn3ccnc3)ccc12 (centres undefined)	5.6	-5.4	9.8	10.3	-0.3	-1.2	·
CCOC(=O)NC(=O)CSc1nc(C)cc(C)c1C#N	-4.5	5.3	16.4	23.4	-0.3	-2.6	·
SMILES	DNA FID counter	SUMO Mot1 rescue	SUMO HTRF inh	NALP1 yeast inh	VIM-2 inh	IMP-1 inhibitor	Yeast Mot1 SUMO
CC(C)CCNC(=O)Nc1ccc2c(c1)N(C)C(=O)CS2	-10.7	+	0.1	5.0	-1.4	-2.3	-0.3
c1ccc(CCCc2nc(-c3cccnc3)no2)cc1	-18.0	627.9*	-0.1	7.6	-0.9	-0.8	0.3
O=C(COc1ccc([N+](=O)[O-])cc1)Nc1ccc(C(=O)NCc2cccnc2)cc1	-4.9	481.2*	-13.6	10.1	0.3	-2.0	0.3
CC(NC(=O)OCc1ccccc1)C(=O)N1CC(O)CC1C(=O)O (centres undefined)	-0.9	450.5*	-6.3	-0.4	-1.1	-3.5	0.6[21 µM]
CC[n+]1ccccc1/C=C/c1ccc(N(C)C)cc1	-21.3	·	-7.1	11.1	-1.7	-2.9	·
Cc1ccc(SCC(=O)O/N=C(\N)c2cccc([N+](=O)[O-])c2)cc1	8.7	+	-5.9	2.2	1.9	-0.7	-0.4
O=C(Nc1cccnc1)c1ccc(C(=O)Nc2cccnc2)cc1	0.4	111.2	10.4	1.5	-2.2	-2.7	·
CN(C)CCOC(=O)CCc1ccccc1	-4.2	560.1*	6.7	9.4	-2.8	-2.8	-0.1
C=CC[N+]1(CC#Cc2ccccc2)CCCC1	-1.2	393.4*	10.0	5.9	-1.3	-3.6	-0.4
N#Cc1cc2c(nc1SCc1cccnc1)CCC2	-7.6	+	10.3	11.0	0.0	-1.8	0.2
CC(C)C1Nc2ccc(C(=O)O)cc2C2C=CCC21 (centres undefined)	-16.8	-3.7	24.5	14.0	-4.0	-2.0	·
Cn1c(=O)c2c(nc(NCc3ccco3)n2CC(O)CO)n(C)c1=O (centres undefined)	1.7	-12.6	0.4	-1.0	-1.4	-1.0	·
CCN1CCc2c(sc(N)c2C#N)C1	-1.2	-11.4	19.1	9.2	-0.2	-0.6	·
Cc1ccc(S(=O)(=O)NC2CCCCCCC2)cc1	-18.0	453.6*	7.0	5.8	-1.1	0.0	0.9
COc1ccc(N2C(=O)CCC(C(=O)NCCCN3CCC(C)CC3)C2c2ccc(OC)c(OC)c2)cc1 (centres undefined)	3.9	-4.2	0.7	-0.2	-0.5	-2.7	·
CN(C)c1ccc(C(=O)N2CCCC(CCC(=O)N3CCN(c4ccccn4)CC3)C2)cc1 (centres undefined)	-43.7	553.6*	1.2	-6.0	-2.6	-1.0	-0.1
CCC(C)(C)NC(=O)C(c1ccncc1)N(C(=O)c1sc(C)nc1C)c1ccc(F)cc1 (centres undefined)	-21.0	-13.5	-12.3	-1.5	-0.7	-1.9	·
